Reference: ChEMBL document CHEMBL1145037, “Structural properties of dibenzosuberanylpiperazine derivatives for efficient reversal of chloroquine resistance in Plasmodium chabaudi” (2003)

Legend:
Mus musculus [1] = test: Chloroquine resistant reversal activity was determined on day 2 in female mice after intraperitoneal administration of 10 mg and 4 mg of chloroquine; type: functional
In short: (§1)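 Female ICR (CD-1) mice, 4-5 weeks old, infected iv with 5×10^6 PRBC of CQ-resistant 3CQ line of P. chabaudi AS (cryopreserved stock). 2 h later, test compound (in DMSO diluted with saline to 10% w/v DMSO) given ip, followed by ip CQ; repeated for 3 more days (four injections). Groups: DMSO, CQ alone, compound alone, combination. Parasitemia from Giemsa thin films, daily days 0-4.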

Mus musculus [2] = test: Chloroquine resistant reversal activity was determined on day 3 in female mice after intraperitoneal administration of 5 mg and 4 mg of chloroquine; type: functional; in short: as §1
Mus musculus [3] = test: Chloroquine resistant reversal activity was determined on day 3 in female mice after intraperitoneal administration of 10 mg and 4 mg of chloroquine; type: functional; in short: as §1
Mus musculus [4] = test: Chloroquine resistant reversal activity was determined on day 4 in female mice after intraperitoneal administration of 15 mg and 4 mg of chloroquine; type: functional; in short: as §1
Mus musculus [5] = test: Chloroquine resistant reversal activity was determined on day 4 in female mice after intraperitoneal administration of 5 mg and 4 mg of chloroquine; type: functional; in short: as §1
Mus musculus [6] = test: Chloroquine resistant reversal activity was determined on day 3 in female mice after intraperitoneal administration of 15 mg and 4 mg of chloroquine; type: functional; in short: as §1
Mus musculus [7] = test: Chloroquine resistant reversal activity was determined on day 1 in female mice after intraperitoneal administration of 10 mg and 4 mg of chloroquine; type: functional; in short: as §1
Mus musculus [8] = test: Chloroquine resistant reversal activity was determined in female mice after intraperitoneal administration of 15 mg and 4 mg of chloroquine; type: functional; in short: as §1
Mus musculus [9] = test: Chloroquine resistant reversal activity was determined on day 1 in female mice after intraperitoneal administration of 15 mg and 4 mg of chloroquine; type: functional; in short: as §1
Mus musculus [10] = test: Chloroquine resistant reversal activity was determined on day 2 in female mice after intraperitoneal administration of 5 mg and 4 mg of chloroquine; type: functional; in short: as §1
Mus musculus [11] = test: Chloroquine resistant reversal activity was determined on day 0 in female mice after intraperitoneal administration of 10 mg and 4 mg of chloroquine; type: functional; in short: as §1
Mus musculus [12] = test: Chloroquine resistant reversal activity was determined on day 0 in female mice after intraperitoneal administration of 15 mg and 4 mg of chloroquine; type: functional; in short: as §1
Mus musculus [13] = test: Chloroquine resistant reversal activity was determined on day 1 in female mice after intraperitoneal administration of 5 mg and 4 mg of chloroquine; type: functional; in short: as §1
Mus musculus [14] = test: Antimalarial activity was determined in female mice after intraperitoneal administration of 15 mg of the compound; type: functional
In short: (§2)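 4- to 5-week-old female ICR (CD-1) mice infected iv with 5×10^6 parasitized RBC of CQ-resistant 3CQ line of P. chabaudi AS, thawed from cryopreserved stock. Compound dissolved in DMSO, diluted with saline to 10% (w/v) DMSO, given ip 2 h post-infection and daily for 3 more days (four injections). Parasitemia (PRBC per 10 000 RBC, Giemsa thin films) read daily for 5 days; two mice per compound, three or five for some.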

Mus musculus [15] = test: Chloroquine resistant reversal activity was determined on day 0 in female mice after intraperitoneal administration of 5 mg and 4 mg of chloroquine; type: functional; in short: as §1
Mus musculus [16] = test: Chloroquine resistant reversal activity was determined on day 2 in female mice after intraperitoneal administration of 15 mg and 4 mg of chloroquine; type: functional; in short: as §1
Mus musculus [17] = test: Chloroquine resistant reversal activity was determined on day 4 in female mice after intraperitoneal administration of 10 mg and 4 mg of chloroquine; type: functional; in short: as §1
[18] = Antimalarial activity was determined in female mice (Mus musculus) after intraperitoneal administration of 50 mg; type: functional, Plasmodium chabaudi; in short: as §2
[19] = chloroquine-resistant reversal activity was determined in female mice (Mus musculus) after intraperitoneal administration of 50 mg; type: functional, Plasmodium chabaudi
In short: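 Female ICR CD-1 mice, 4–5 weeks old, given 5×10^6 P. chabaudi AS 3CQ (CQ-resistant) line PRBC iv (thawed from cryopreserved blood). 2 h later, test compound (in DMSO diluted with saline to 10% DMSO) ip plus chloroquine 3 or 4 mg/kg ip, repeated daily for 4 total injections. Controls: DMSO, CQ alone, compound alone. Parasitemia per 10 000 RBC on Giemsa smears daily for 5 days.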

Mus musculus [20] = test: Chloroquine resistant reversal activity was determined in female mice after intraperitoneal administration of 50 mg and 4 mg of chloroquine; type: functional; in short: as §1
Mus musculus [21] = test: Chloroquine resistant reversal activity was determined on day 4 in female mice after intraperitoneal administration of 50 mg and 4 mg of chloroquine; type: functional; in short: as §1
Mus musculus [22] = test: Chloroquine resistant reversal activity was determined on day 2 in female mice after intraperitoneal administration of 50 mg and 4 mg of chloroquine; type: functional; in short: as §1
Mus musculus [23] = test: Chloroquine resistant reversal activity was determined on day 3 in female mice after intraperitoneal administration of 30 mg and 4 mg of chloroquine; type: functional; in short: as §1
Mus musculus [24] = test: Chloroquine resistant reversal activity was determined on day 3 in female mice after intraperitoneal administration of 50 mg and 4 mg of chloroquine; type: functional; in short: as §1
Mus musculus [25] = test: Chloroquine resistant reversal activity was determined on day 4 in female mice after intraperitoneal administration of 40 mg and 4 mg of chloroquine; type: functional; in short: as §1
Mus musculus [26] = test: Chloroquine resistant reversal activity was determined on day 0 in female mice after intraperitoneal administration of 40 mg and 4 mg of chloroquine; type: functional; in short: as §1
Mus musculus [27] = test: Chloroquine resistant reversal activity was determined on day 1 in female mice after intraperitoneal administration of 40 mg and 4 mg of chloroquine; type: functional; in short: as §1
Mus musculus [28] = test: Chloroquine resistant reversal activity was determined on day 3 in female mice after intraperitoneal administration of 40 mg and 4 mg of chloroquine; type: functional; in short: as §1
Mus musculus [29] = test: Chloroquine resistant reversal activity was determined on day 4 in female mice after intraperitoneal administration of 30 mg and 4 mg of chloroquine; type: functional; in short: as §1
Mus musculus [30] = test: Chloroquine resistant reversal activity was determined on day 0 in female mice after intraperitoneal administration of 50 mg and 4 mg of chloroquine; type: functional; in short: as §1
Mus musculus [31] = test: Chloroquine resistant reversal activity was determined on day 0 in female mice after intraperitoneal administration of 30 mg and 4 mg of chloroquine; type: functional; in short: as §1
Mus musculus [32] = test: Chloroquine resistant reversal activity was determined on day 2 in female mice after intraperitoneal administration of 30 mg and 4 mg of chloroquine; type: functional; in short: as §1
Mus musculus [33] = test: Chloroquine resistant reversal activity was determined on day 1 in female mice after intraperitoneal administration of 30 mg and 4 mg of chloroquine; type: functional; in short: as §1
Mus musculus [34] = test: Chloroquine resistant reversal activity was determined on day 2 in female mice after intraperitoneal administration of 40 mg and 4 mg of chloroquine; type: functional; in short: as §1
Mus musculus [35] = test: Chloroquine resistant reversal activity was determined on day 1 in female mice after intraperitoneal administration of 50 mg and 4 mg of chloroquine; type: functional; in short: as §1
Mus musculus [36] = test: Chloroquine resistant reversal activity was determined in female mice after intraperitoneal administration of 50 mg and 3 mg of chloroquine; type: functional; in short: as §1

Compound: C=CC(CO)N1CCN(C2c3ccccc3CCc3ccccc32)CC1 (stereo unspecified)
- Reversal activity (Mus musculus [1]): 37%
- Reversal activity (Mus musculus [2]): 33%
- Reversal activity (Mus musculus [3]): 23%
- Reversal activity (Mus musculus [4]): 2.6%
- Reversal activity (Mus musculus [5]): 17%
- Reversal activity (Mus musculus [6]): 4%
- Reversal activity (Mus musculus [7]): 59%
- Reversal activity (Mus musculus [8]): 2.6%
- Reversal activity (Mus musculus [9]): 37%
- Reversal activity (Mus musculus [10]): 35%
- Reversal activity (Mus musculus [11]): 0%
- Reversal activity (Mus musculus [12]): 0%
- Reversal activity (Mus musculus [13]): 69%
- Antimalarial activity (Mus musculus [14]): 103%
- Reversal activity (Mus musculus [15]): 0%
- Reversal activity (Mus musculus [16]): 13%
- Reversal activity (Mus musculus [17]): 8.6%

Compound: CCCCCCCCC(O)CN1CCN(C2c3ccccc3CCc3ccccc32)CC1 (stereo unspecified)
- Antimalarial activity [18]: 152%
- Reversal activity [19]: 84%

Compound: OC(COc1ccccc1)CN1CCN(C2c3ccccc3CCc3ccccc32)CC1 (stereo unspecified)
- Antimalarial activity [18]: 136%
- Reversal activity [19]: 113%

Compound: C=CCCC(O)CN1CCN(C2c3ccccc3CCc3ccccc32)CC1 (stereo unspecified)
- Antimalarial activity [18]: 101%
- Reversal activity [19]: 0%

Compound: CCCCCCCCCCCCCCCCC(O)CN1CCN(C2c3ccccc3CCc3ccccc32)CC1 (stereo unspecified)
- Antimalarial activity [18]: 67%
- Reversal activity [19]: 68%

Compound: OCC#CCN1CCN(C2c3ccccc3CCc3ccccc32)CC1
- Antimalarial activity [18]: 121%
- Reversal activity (Mus musculus [20]): 0%

Compound: C=CC(C)N1CCN(C2c3ccccc3CCc3ccccc32)CC1 (stereo unspecified)
- Antimalarial activity [18]: 22%
- Reversal activity (Mus musculus [20]): 0%

Compound: CCCCCCC(O)CN1CCN(C2c3ccccc3CCc3ccccc32)CC1 (stereo unspecified)
- Antimalarial activity [18]: 92%
- Reversal activity [19]: 102%

Compound: CC(=O)OCC#CCN1CCN(C2c3ccccc3CCc3ccccc32)CC1
- Antimalarial activity [18]: 116%
- Reversal activity (Mus musculus [20]): 0%

Compound: C=CCCCCC(O)CN1CCN(C2c3ccccc3CCc3ccccc32)CC1 (stereo unspecified)
- Antimalarial activity [18]: 108%
- Reversal activity [19]: 8.9%

Compound: CCCCCCCCCCCCCCC(O)CN1CCN(C2c3ccccc3CCc3ccccc32)CC1 (stereo unspecified)
- Antimalarial activity [18]: 122%
- Reversal activity [19]: 110%

Compound: C=CC(O)CN1CCN(C2c3ccccc3CCc3ccccc32)CC1 (stereo unspecified)
- Antimalarial activity [18]: 82%
- Reversal activity (Mus musculus [21]): 0%
- Reversal activity (Mus musculus [22]): 6.2%
- Reversal activity (Mus musculus [23]): 2.9%
- Reversal activity (Mus musculus [1]): 21%
- Reversal activity (Mus musculus [2]): 12%
- Reversal activity (Mus musculus [20]): 0%
- Reversal activity (Mus musculus [24]): 0%
- Reversal activity (Mus musculus [25]): 0%
- Reversal activity (Mus musculus [3]): 7.9%
- Reversal activity (Mus musculus [4]): 5.4%
- Reversal activity (Mus musculus [5]): 11%
- Reversal activity (Mus musculus [6]): 9.5%
- Reversal activity (Mus musculus [7]): 62%
- Reversal activity (Mus musculus [26]): 0%
- Reversal activity (Mus musculus [27]): 33%
- Reversal activity (Mus musculus [28]): 0%
- Reversal activity (Mus musculus [29]): 0%
- Reversal activity (Mus musculus [9]): 49%
- Reversal activity (Mus musculus [10]): 32%
- Reversal activity (Mus musculus [30]): 0%
- Reversal activity (Mus musculus [11]): 0%
- Reversal activity (Mus musculus [31]): 0%
- Reversal activity (Mus musculus [32]): 38%
- Reversal activity (Mus musculus [12]): 0%
- Reversal activity (Mus musculus [13]): 76%
- Reversal activity (Mus musculus [15]): 0%
- Reversal activity (Mus musculus [16]): 16%
- Reversal activity (Mus musculus [17]): 6%
- Reversal activity (Mus musculus [33]): 55%
- Reversal activity (Mus musculus [34]): 10%
- Reversal activity (Mus musculus [35]): 42%

Compound: Cl.c1ccc2c(c1)CCc1ccccc1C2N1CCN(C2c3ccccc3CCc3ccccc32)CC1
- Antimalarial activity [18]: 108%
- Reversal activity [19]: 81%

Compound: CCC(O)CN1CCN(C2c3ccccc3CCc3ccccc32)CC1 (stereo unspecified)
- Antimalarial activity [18]: 99%
- Reversal activity (Mus musculus [20]): 0%

Compound: C=CCCCCCCC(O)CN1CCN(C2c3ccccc3CCc3ccccc32)CC1 (stereo unspecified)
- Antimalarial activity [18]: 68%
- Reversal activity [19]: 6.8%

Compound: CCCCCCCCCCCCC(O)CN1CCN(C2c3ccccc3CCc3ccccc32)CC1 (stereo unspecified)
- Antimalarial activity [18]: 138%
- Reversal activity [19]: 64%

Compound: Cl.c1ccc2c(c1)CCc1ccccc1C2N1CCNCC1
- Antimalarial activity [18]: 68%
- Reversal activity (Mus musculus [20]): 2%

Compound: COc1ccc(OCC(O)CN2CCN(C3c4ccccc4CCc4ccccc43)CC2)cc1 (stereo unspecified)
- Antimalarial activity [18]: 147%
- Reversal activity (Mus musculus [36]): 90%
